Read-outs that look alike come from different tables or passages of the source.
Experiments:
[1] = type: in vivo, human; conditions: for CL/F (total apparent clearance): SNAC after 10th dose, geometric mean (CV)
Method in brief: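 Adults with hepatic function graded by Child-Pugh took one oral tablet daily for 10 days: 5 mg for 5 days, then 10 mg for 5 days. Each tablet held 300 mg SNAC and was taken with 120 mL water after a ≥6 h fast. Plasma was sampled within 24 h after dosing on days 1 and 10 into K3-EDTA and stored at −20°C. LC-MS/MS used in-line solid-phase preparation and internal-standard peak area ratios, with an LLOQ of 5.00 ng/mL.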

[2] = Urine bioanalysis / renal clearance of semaglutide and SNAC; type: in vivo, human; conditions: for CLR (renal clearance): SNAC after 10th dose, geometric mean (CV)
Method in brief: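 Urine was collected before dosing on day 1 and in fractions after the day-10 dose (0–4, 4–8, 16–24 and 24–36 h) and stored at −20°C. 1% Triton X-100 was added at 1 part per 9 parts urine. Semaglutide and SNAC were measured by the plasma LC-MS/MS assays, with ranges corrected by a factor of 1.111. Renal clearance was reported as the geometric mean (CV) per hepatic function group.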

plasma protein = test: Plasma protein binding of SNAC; type: in vitro ADME, human
Method in brief: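 Plasma protein binding measured ex vivo by rapid equilibrium dialysis on blood drawn 30 minutes after the day-10 dose. Subjects with normal hepatic function or mild, moderate or severe hepatic impairment received the oral semaglutide/SNAC co-formulation for 10 consecutive days. Food and liquid were withheld for 30 minutes post-dose. The read-out is the fraction of unbound SNAC per subject, summarised as a median per group.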

[3] = subcutaneous once-daily liraglutide; cited from earlier work
[4] = mild hepatic impairment (n = 12)
[5] = moderate hepatic impairment (n = 12)
[6] = normal hepatic function (n = 24)
[7] = severe hepatic impairment (n = 8)

In the case of `O=C([O-])CCCCCCCNC(=O)c1ccccc1O.[Na+]` [SNAC, sodium N‐(8‐[2‐hydroxybenzoyl]amino) caprylate], the “CL/F (total apparent clearance)” value [1, 4] is reported as 195.6 (24.2) L/h, the “CL/F (total apparent clearance)” value [1, 5] is reported as 105.1 (63.1) L/h and the “CL/F (total apparent clearance)” value [1, 6] is reported as 275.8 (27.9) L/h. The “CL/F (total apparent clearance)” value [1, 7] was 78.5 (36.4) L/h, the “Median tmax of SNAC” value ([1]; across the 4 hepatic function groups) was “approximately 0.5 hours” and the “Accumulation of SNAC” value ([1]; day 1 vs day 10 exposure, any hepatic function group) was “No accumulation”. For the same compound, the “CLR (renal clearance)” value [2, 4] was 0.075 (125.3) L/h, the “CLR (renal clearance)” value [2, 5] was 0.054 (73.98) L/h and the “CLR (renal clearance)” value [2, 6] was 0.076 (109.0) L/h. For the same compound, the “CLR (renal clearance)” value [2, 7] was 0.111 (88.52) L/h, the “Estimated mean CLR of SNAC, range across groups” value ([2]; range of estimated means with 95%CI across hepatic function groups) was 0.052 [95%CI, 0.036–0.076]–0.096 [95%CI, 0.059–0.157] L/h and the “Median fraction of unbound SNAC” value (plasma protein; across the hepatic function groups, samples 30 minutes after dosing on day 10) was “less than 1%”. For the same compound, the “Plasma protein binding of SNAC” value (plasma protein; all subjects across hepatic function groups) was “more than 99%”.
In the case of `CC[C@H](C)[C@H](NC(=O)[C@H](Cc1ccccc1)NC(=O)[C@H](CCC(=O)O)NC(=O)[C@H](CCCCNC(=O)COCCOCCNC(=O)COCCOCCNC(=O)CC[C@H](NC(=O)CCCCCCCCCCCCCCCCC(=O)O)C(=O)O)NC(=O)[C@H](C)NC(=O)[C@H](C)NC(=O)[C@H](CCC(N)=O)NC(=O)CNC(=O)[C@H](CCC(=O)O)NC(=O)[C@H](CC(C)C)NC(=O)[C@H](Cc1ccc(O)cc1)NC(=O)[C@H](CO)NC(=O)[C@H](CO)NC(=O)[C@@H](NC(=O)[C@H](CC(=O)O)NC(=O)[C@H](CO)NC(=O)[C@@H](NC(=O)[C@H](Cc1ccccc1)NC(=O)[C@@H](NC(=O)CNC(=O)[C@H](CCC(=O)O)NC(=O)C(C)(C)NC(=O)[C@@H](N)Cc1cnc[nH]1)[C@@H](C)O)[C@@H](C)O)C(C)C)C(=O)N[C@@H](C)C(=O)N[C@@H](Cc1c[nH]c2ccccc12)C(=O)N[C@@H](CC(C)C)C(=O)N[C@H](C(=O)N[C@@H](CCCNC(=N)N)C(=O)NCC(=O)N[C@@H](CCCNC(=N)N)C(=O)NCC(=O)O)C(C)C` [Semaglutide, reference compound], the “Semaglutide in urine samples” value ([2]; subjects with normal hepatic function and all hepatic impairment groups) is reported as “not detected”.
In the case of liraglutide, the “Drug exposure with impaired liver function” value [3] is given as “not increased”.

Source: PMC6175428 (Journal of Clinical Pharmacology, 2018)
